ChEMBL document CHEMBL3124751, “The versatile nature of the 6-aminoquinolone scaffold: identification of submicromolar hepatitis C virus NS5B inhibitors” (J Med Chem, 2014)

Tests used:
[1] = Cytostatic activity against human Huh5-2 cells assessed as cell viability after 72 hrs by MTS assay; type: cell-based; conditions: huh-5-2, 72 h
Summary of the method: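 Huh 5-2 cells carry genotype 1b I389luc-ubineo/NS3-3'/5.1 replicon, maintained with 2% Geneticin. Seeded at 6 500 cells/well in Geneticin-free assay medium, overnight. Four-step 1:5 dilution screen or eight-step 1:2 series, 72 h at 37 °C. 5% MTS for 1.5 h, absorbance at 498 nm as % of untreated. CC50 from dose-response, mean of ≥3 independent experiments.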

[2] = tested on: Hepatitis C virus isolate HC-J4; assay: Inhibition of Hepatitis C virus genotype 1b HC-J4 recombinant N-terminal histidine tagged truncated NS5B polymerase lacking C-terminal 21 amino acids assessed as standard-primer dependent elongation reaction using poly rA/U12 as template at 25 uM after 1 hr by liquid scintillation counting analysis
Summary of the method: (§1)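 Construct is His-tagged HC-J4 NS5B CΔ21, Ni-NTA purified. Poly rA/U12 primer-dependent elongation run 1 h at 30 °C, then stopped with chilled 5% TCA/0.5 mM pyrophosphate. Products collected on GF-B filters and counted by scintillation. Activity expressed relative to DMSO control. Screen at 25 μM. IC50 from 8–12 concentrations in duplicate, two independent experiments, by nonlinear regression.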

Hepatitis C virus [3] = assay: Antiviral activity against Hepatitis C virus genotype 1b I389luc-ubi-neo/NS3-3'/5.1 replicon in Huh 5-2 cells assessed as inhibition of replicon replication after 72 hrs by replicon system assay; type: functional, organism-based, Hepacivirus hominis; conditions: Huh-5-2, 72 h
Summary of the method: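 Huh 5-2 replicon cells seeded at 6 500 cells/well one day before compound in DMEM with 10% FCS, 1% non-essential amino acids, 1% penicillin/streptomycin, no Geneticin. Four-step 1-to-5 or eight-step 1-to-2 dilutions, 72 h at 37 °C, 5% CO₂. Luciferase luminescence read after lysis, as % of untreated controls. EC50/EC90 from dose-response curves, means of at least three independent experiments.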

[4] = Inhibition of Hepatitis C virus genotype 1b HC-J4 recombinant N-terminal histidine tagged truncated NS5B polymerase lacking C-terminal 21 amino acids assessed as standard-primer dependent elongation reaction using poly rA/U12 as template after 1 hr by liquid scintillation counting analysis; design: species or system Hepatitis C virus isolate HC-J4; summary of the method: as §1
[5] = Selectivity index, ratio of CC50 for human Huh5-2 cells to EC50 for Hepatitis C virus genotype 1b I389luc-ubi-neo/NS3-3'/5.1 replicon in Huh 5-2 cells; type: toxicity, cell-based; conditions: read-out: Ratio CC50/EC50
Summary of the method: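 Huh 5-2 replicon cells seeded at 6,500/well, overnight at 37 °C; compound dilution series (four-step 1:5 screen, eight-step 1:2 dose-response), 72 h. Antiviral: luciferase luminescence versus untreated controls. Parallel anti-metabolic: 5% MTS 1.5 h, absorbance 498 nm. EC50, CC50 from dose-response curves, means of at least three independent experiments; SI = CC50/EC50.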

[6] = Binding affinity to Hepatitis C virus isolate Con1 C-terminal hexahistidine fusion-tagged NS5B polymerase ectodomain by surface plasmon resonance assay
Summary of the method: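 Con1 NS5B ectodomain (C-terminal His6) amine-coupled to CM5 chip at 4–5 kRU from 10 mM MES pH 6.0. Running buffer TBS-P (20 mM Tris pH 7.4, 130 mM NaCl, 0.05% Tween20, 5% DMSO). Compound injected 60 s at 30 μL/min, two-fold series 6–200 μM. Reference/blank subtraction, solvent correction; KD from global 1:1 Langmuir fit.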

[7] = Binding affinity to Hepatitis C virus truncated NS5B polymerase lacking C-terminal 21 amino acids after 5 mins by fluorescence quenching assay; design: species or system Hepacivirus hominis
Summary of the method: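 NS5B CΔ21 at 1 μM final in 50 mM Tris-HCl pH 7.8, 50 mM NaCl, 10% glycerol, 10% DMSO, 0.5 mM MnCl2. Serially diluted compound or DMSO, 5 min at room temperature. Intrinsic fluorescence excitation 280 nm, emission 330 nm; buffer-plus-compound background subtracted. KD fitted to ΔF/ΔFmax = [compound]total/(KD + [compound]total).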

Hepatitis C virus [8] = assay: Antiviral activity against Hepatitis C virus genotype 1b I389luc-ubi-neo/NS3-3'/5.1 replicon in Huh 9-13 cells assessed as reduction in replicon RNA level after 72 hrs by RT-PCR analysis; type: functional, organism-based, Hepacivirus hominis
[9] = Cytotoxicity against human Huh-9-13 cells assessed as alteration in cell morphology by microscopic analysis; type: cell-based
[10] = Cytostatic activity against human Huh-9-13 cells assessed as cell viability after 72 hrs by MTS assay; type: cell-based
Summary of the method: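 Huh 9–13 subgenomic replicon cells seeded at 6 500 cells/well in DMEM with 10% FCS, 1% non-essential amino acids, 1% penicillin/streptomycin, then incubated overnight. Compound dilution series given, 72 h at 37 °C, 5% CO₂. Medium replaced with 5% MTS in phenol red-free medium for 1.5 h. Absorbance read at 498 nm as % of untreated. CC50 taken from dose-response, mean of ≥3 independent experiments.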

[11] = Selectivity index, ratio of CC50 for human Huh-9-13 cells to EC50 for Hepatitis C virus genotype 1b I389luc-ubi-neo/NS3-3'/5.1 replicon in Huh-9-13 cells; type: toxicity, cell-based; conditions: read-out: Ratio CC50/EC50
Summary of the method: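 Huh 9-13 replicon cells, setup and 72 h compound exposure as for Huh 5-2; CC50 by MTS in parallel. Antiviral readout: replicon RNA by one-step RT-qPCR of cell-to-cDNA lysates (300 nM each primer, 60 nM probe; 40 cycles), expressed as percentage of untreated controls to give EC50; SI = CC50/EC50.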

Structure (SMILES)	CC50 [1] [µM]	inhibition [2] [%]	EC50 (Hepatitis C virus [3]) [µM]	IC50 [4] [µM]	EC90 (Hepatitis C virus [3]) [µM]	selectivity ratio [5]	Kd [6] [µM]	Kd [7] [µM]	EC50 (Hepatitis C virus [8]) [µM]	Activity [9]	CC50 [10] [µM]	selectivity ratio [11]
Nc1cc2c(=O)c(C(=O)OCc3ccc(Cl)cc3)cn(Cc3ccc(Cl)cc3)c2cc1N1CCN(c2nc3ccccc3s2)CC1	> 169	> 50	8.6	0.138								
Cc1ccc(COC(=O)c2cn(Cc3ccc(C(F)(F)F)cc3F)c3cc(Cl)c(N)cc3c2=O)cc1	> 192	> 50	72.3	0.154	> 192							
Cc1ccccc1COC(=O)c1cn(Cc2ccc(C(F)(F)F)cc2F)c2cc(Cl)c(N)cc2c1=O	10.5	> 50	1.5	1.41		6.8						
CN1CCN(c2cc3c(cc2N)c(=O)c(C(=O)OCc2ccc(Cl)cc2)cn3Cc2ccc(Cl)cc2)CC1	2.8	> 50	2.7	0.04		1.2	14	1.2				
Nc1cc2c(=O)c(C(=O)OCc3ccc(Cl)cc3)cn(Cc3ccc(Cl)cc3)c2cc1N1CCN(c2cccc(C(F)(F)F)c2)CC1	> 147	> 50	23.8	6.13	94.6							
Nc1cc2c(=O)c(C(=O)OCc3ccc(Cl)cc3)cn(Cc3ccc(Cl)cc3)c2cc1N1CCNCC1	3.7	> 50	1.7	0.067		2.3						
COc1cc2c(=O)c(C(=O)OCc3ccc(C)cc3)cn(Cc3ccc(C(F)(F)F)cc3F)c2cc1OC	42.3		2.02	0.211	4.7	21						
Nc1cc2c(=O)c(C(=O)OCc3ccc(Cl)cc3)cn(Cc3ccc(Cl)cc3)c2cc1N1CCN(c2ccccn2)CC1	> 244	> 50	2.2	0.069	13.5	> 111			3.03	Toxic	> 163	> 54
CCOC(=O)c1cn(Cc2ccc(Cl)cc2)c2cc(N3CCN(c4ccccn4)CC3)c(N)cc2c1=O	> 193		31.3	3.06		> 6.2						
Nc1cc2c(=O)c(C(=O)OCc3ccc(Cl)cc3)cn(Cc3ccc(Cl)cc3)c2cc1Cl	> 200		> 200		> 200							
Nc1cc2c(=O)c(C(=O)O)cn(Cc3ccc(Cl)cc3)c2cc1N1CCN(c2ccccn2)CC1	> 204		7.3	23.7								
